{"data": "Results of several laboratories", "target": "Membrane-associated tyrosine- and threonine-specific cdc2-inhibitory kinase (PKMYT1, Homo sapiens, UniProt Q99640)", "Sequence (Q99640 1-499, as in one of the studies)": "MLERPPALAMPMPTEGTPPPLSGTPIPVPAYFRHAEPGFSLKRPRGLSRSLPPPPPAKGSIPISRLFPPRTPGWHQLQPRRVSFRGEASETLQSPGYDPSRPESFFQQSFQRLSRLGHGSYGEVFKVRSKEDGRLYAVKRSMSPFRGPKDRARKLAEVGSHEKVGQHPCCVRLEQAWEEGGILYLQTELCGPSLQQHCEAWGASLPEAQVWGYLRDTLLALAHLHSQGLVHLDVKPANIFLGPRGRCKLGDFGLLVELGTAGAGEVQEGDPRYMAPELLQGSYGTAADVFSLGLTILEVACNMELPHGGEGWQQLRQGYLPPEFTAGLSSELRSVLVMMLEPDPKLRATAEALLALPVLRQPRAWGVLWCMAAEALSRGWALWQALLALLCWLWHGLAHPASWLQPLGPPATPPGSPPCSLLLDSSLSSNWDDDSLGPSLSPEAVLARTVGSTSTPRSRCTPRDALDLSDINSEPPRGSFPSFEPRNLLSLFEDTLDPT"}
{"SMILES": "CC(=O)c1c(NS(C)(=O)=O)c2cc(-c3ccc(Cl)cc3)c(-c3ccc(Cl)cc3Cl)nc2n(C)c1=O", "assay": "cell-free assay, competition with immobilised ligand", "setting": "1 µM", "remaining binding": "99%"}
{"SMILES": "CN(c1nccc(-c2cnn3ncccc23)n1)C1CC1", "assay": "binding", "setting": "1 µM", "remaining binding": "88%"}
{"SMILES": "O=C1CCc2cc(Nc3cc(OC4CCOCC4)c([N+](=O)[O-])cc3Cl)ccc2N1", "assay": "cell-free assay, competition with immobilised ligand", "setting": "1 µM", "remaining binding": "79%"}
{"SMILES": "F[C@@H]1CCN(c2nccc(-c3cnn4ncccc34)n2)C1", "assay": "binding", "setting": "1 µM", "remaining binding": "100%"}
{"SMILES": "CCC(=O)N[C@@H]1CC[C@H](C(=O)N(C)c2ccc(-c3nc4ccccc4o3)cc2)C1", "assay": "cell-free assay, competition with immobilised ligand", "setting": "1 µM", "remaining binding": "100%"}
{"SMILES": "O=C(c1ccc(Nc2ncc(Cl)c(-c3cc4ccccc4s3)n2)cc1)N1CCC(N2CCCC2)CC1", "assay": "binding, competition with immobilised ligand", "setting": "1 µM", "remaining binding": "87%"}
{"SMILES": "NS(=O)(=O)c1cc(NC(=O)Cc2ccccc2)ccc1Oc1cccc(Cl)c1", "assay": "cell-free assay, competition with immobilised ligand", "setting": "1 µM", "remaining binding": "96%"}
{"SMILES": "O=C(c1ccc(Nc2ncc(Cl)c(-c3ccc(Cl)s3)n2)cc1)N1CCC(N2CCCC2)CC1", "assay": "binding, competition with immobilised ligand", "setting": "1 µM", "remaining binding": "100%"}
{"SMILES": "O=C(Nc1c[nH]nc1C(=O)NC1CCNCC1)c1cc(F)cc(F)c1", "assay": "binding, competition with immobilised ligand", "setting": "1 µM", "remaining binding": "83%"}
{"SMILES": "FC(F)(F)Oc1cccc(-c2cnc3ccc(-c4ccncc4)nn23)c1", "assay": "cell-free assay, competition with immobilised ligand", "setting": "5 µM", "remaining binding": "67%"}
{"SMILES": "COc1cnc(Nc2cccc(S(N)(=O)=O)c2)nc1N1CCN(c2ccccc2)CC1", "assay": "binding, competition with immobilised ligand", "setting": "1 µM", "remaining binding": "89%"}
{"SMILES": "CCN1CCN(Cc2ccc(C(=O)Nc3ccc(C)c(Oc4ccc5c(c4)CC(=O)N5)c3)cc2C(F)(F)F)CC1", "assay": "binding, competition with immobilised ligand", "setting": "1 µM", "remaining binding": "70%"}
{"SMILES": "CN(C)c1nccc(-c2cnn3ncccc23)n1", "assay": "binding", "setting": "1 µM", "remaining binding": "100%"}
{"SMILES": "Cc1cnc(Nc2ccc(C(=O)N3CCC(N4CCCC4)CC3)cc2)nc1-c1cc2ccccc2s1", "assay": "binding, competition with immobilised ligand", "setting": "1 µM", "remaining binding": "80%"}
{"SMILES": "N[C@@H]1CCN(c2nccc(-c3cnn4ncccc34)n2)C1", "assay": "binding", "setting": "1 µM", "remaining binding": "100%"}
{"SMILES": "CN1CCN(c2cnc3c(C4CCN(C(=O)c5ccc(OC(F)(F)F)cc5N)CC4)ncnc3c2)CC1", "assay": "cell-free assay, competition with immobilised ligand", "setting": "1 µM", "remaining binding": "100%"}
{"SMILES": "CC1CCCN1c1nccc(-c2cnn3ncccc23)n1 (centres unmarked)", "assay": "binding", "setting": "1 µM", "remaining binding": "97%"}
{"SMILES": "Cn1nc(C(F)(F)F)cc1-c1cnc(N2CCc3cc(S(=O)(=O)Nc4c(F)cc(Cl)cc4F)cc(N4CCCC4=O)c32)nc1", "assay": "cell-free assay, competition with immobilised ligand", "setting": "1 µM", "remaining binding": "93%"}
{"SMILES": "CN(CCCC(F)(F)F)c1nccc(-c2cnn3ncccc23)n1", "assay": "binding", "setting": "1 µM", "remaining binding": "93%"}
{"SMILES": "CNC(=O)[C@@H]1CC[C@@H](n2c(-c3ccc4cnccc4c3)nc3ccc(C(=O)NCc4cccc(C(N)=O)c4)cc32)C1", "assay": "binding, competition with immobilised ligand", "setting": "1 µM", "remaining binding": "100%"}
